Target: Amyloid-beta precursor protein (Homo sapiens, UniProt P05067)
Test: Inhibition constant against [125I]-7 (TZDM) binding to Amyloid beta 1-40 aggregates
Procedure, shortened: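 Abeta40 peptide aggregated at 0.5 mg/mL in pH 7.4 buffer (10 mM sodium phosphate, 1 mM EDTA), 37 °C for 36-42 h with shaking. Competition in 1 mL of 40% EtOH: fibrils 10-50 nM final, radiotracer 0.05 nM, inhibitors 10^-5 to 10^-10 M. Nonspecific binding with 2 µM thioflavin-T. Incubated 3 h at room temperature, then GF/B filtration with 10% ethanol washes and gamma counting. Ki from nonlinear regression.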

Amyloid-beta precursor protein, sequence (P05067 whole entry): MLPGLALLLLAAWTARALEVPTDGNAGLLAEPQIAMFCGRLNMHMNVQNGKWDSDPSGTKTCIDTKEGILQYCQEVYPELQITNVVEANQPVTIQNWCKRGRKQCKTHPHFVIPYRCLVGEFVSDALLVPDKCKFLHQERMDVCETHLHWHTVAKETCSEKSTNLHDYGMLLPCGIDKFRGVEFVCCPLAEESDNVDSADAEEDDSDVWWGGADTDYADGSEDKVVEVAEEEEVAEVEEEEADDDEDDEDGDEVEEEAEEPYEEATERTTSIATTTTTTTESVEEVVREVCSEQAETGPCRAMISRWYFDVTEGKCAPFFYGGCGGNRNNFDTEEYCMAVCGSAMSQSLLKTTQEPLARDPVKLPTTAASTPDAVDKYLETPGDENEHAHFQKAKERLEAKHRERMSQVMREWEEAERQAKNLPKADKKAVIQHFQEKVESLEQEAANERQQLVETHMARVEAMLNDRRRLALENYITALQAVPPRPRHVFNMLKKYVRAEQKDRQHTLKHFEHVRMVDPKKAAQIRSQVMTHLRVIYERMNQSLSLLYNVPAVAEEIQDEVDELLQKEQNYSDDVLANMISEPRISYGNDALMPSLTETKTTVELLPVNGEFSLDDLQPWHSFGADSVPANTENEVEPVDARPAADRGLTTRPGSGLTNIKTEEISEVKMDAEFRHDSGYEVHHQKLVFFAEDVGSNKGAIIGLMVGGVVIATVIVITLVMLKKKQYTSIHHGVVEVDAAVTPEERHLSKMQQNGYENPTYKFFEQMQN

Row | SMILES | Ki [nM]
1 | CN(C)c1ccc2nc(-c3ccc(Br)cc3)cn2c1 | 339
2 | Cc1ccc2nc(-c3ccc(Br)cc3)cn2c1 | 638
3 | CNc1ccc(-c2cn3ccccc3n2)cc1 | > 1000

Continued, values first:

Row | Ki [nM] | SMILES
4 | 10.3 | CN(C)c1ccc(-c2cn3cc(Br)ccc3n2)cc1
5 | > 2000 | CN(C)c1ccc(-c2nc3ccccn3c2I)cc1
